MC4R antagonist: MC4R antagonists of cAMP signaling, primary screen, cell-based, TR-FRET, antagonist arm of biased-ligand search; Melanocortin receptor 4 (Homo sapiens), P32245; MC4R-expressing cells, MTII-stimulated cAMP, LANCE TR-FRET; inhibition, % at 6.5 µM; actives 0.48% (n = 360,000);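 active means inhibition above its plate's cutoff, the mean of tested wells on that plate plus 3 SD, cut at about 29% in these data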
Target sequence (P32245 whole entry, looked up): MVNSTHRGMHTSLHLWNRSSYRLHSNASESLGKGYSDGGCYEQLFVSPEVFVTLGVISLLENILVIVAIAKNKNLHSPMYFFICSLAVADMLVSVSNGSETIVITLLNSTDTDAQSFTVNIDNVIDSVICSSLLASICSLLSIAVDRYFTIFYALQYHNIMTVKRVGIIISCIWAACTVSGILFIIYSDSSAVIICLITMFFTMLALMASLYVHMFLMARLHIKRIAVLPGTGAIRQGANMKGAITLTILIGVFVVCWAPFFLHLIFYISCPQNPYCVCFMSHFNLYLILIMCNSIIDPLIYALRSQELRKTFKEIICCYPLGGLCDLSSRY
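material = U2OS cells stably expressing human melanocortin 4 receptor (MC4R) | also added = Melanotan II challenge | dosing = single nominal compound dose of 6.5 µM | detection = TR-FRET with Eu-cAMP and labeled anti-cAMP, 671 nm | replication = singlicate | timing = compound 30 min, challenge 1 h, detection 1 h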
Tb MetRS inh: T. brucei MetRS inhibitors, primary screen, biochemical, luminescence. methionyl-tRNA synthetase (Trypanosoma brucei brucei). purified T. brucei MetRS, ATP depletion, Kinase-Glo luminescence. inhibition, % at 11.9 µM. actives 0.4% (n = 360,000). AID 624268, 2012;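 active means inhibition above a per-plate cutoff of the control wells' mean inhibition plus 3 SD, cut at about 5.5% in these data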
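Test system: purified T. brucei MetRS enzyme. Also added: ATP, methionine and E. coli bulk tRNA substrates. Compound: 11.9 µM single point. Schedule: 15 min enzyme-compound preincubation, 2 h reaction, 10 min detection, 25 °C. Signal: luciferase luminescence of residual ATP, Kinase-Glo. Evaluation: percent inhibition versus plate control medians. Controls: DMSO wells, low control.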
NALP1 yeast inh: NALP1 inflammasome inhibitors in reconstituted yeast, colorimetric, S. cerevisiae, triplicate retest; S. cerevisiae NALP1/ASC/caspase-1 growth, X-gal OD620, 72 h; inhibition, % at 10 µM; actives 0.61% (n = 280,000); AID 2071, 2009; in the data active means inhibition mostly above about 24%, no sharp cut-off; inactive means mostly below about 32%
Bfl-1 A1 inh: caspase 3/7 activation in MEF A1-2A-BIM cells, primary screen, A1 inhibitor project, cell-based, luminescence, HTS; AID 2462, 2010; Caspase-Glo 3/7 luminescence, 3 h; percent of clofoctol response, vehicle zero; caspase activation, % (concentration not given with the values); actives 0.066% (n = 330,000);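 active means over half of replicate activation scores above 10%, or exactly half above 10 with the replicate mean above 10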
NALP3 yeast inh: NALP3 inflammasome inhibitors in reconstituted yeast, primary screen, luminescence, uHTS. inhibition, % at 10 µM. AID 2825, 2010. actives 0.39% (n = 330,000). Yeast reconstituted NLRP3/ASC/caspase-1, beta-gal luminescence, 24 h;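 active means inhibition of 50% or more; inactive means inhibition below 50%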
MC4R ag barr: MC4R agonists recruiting beta-arrestin, primary screen, cell-based, luminescence, agonist arm of biased-ligand search; Melanocortin receptor 4 (Homo sapiens), P32245; U2OS MC4R beta-arrestin complementation; percent of melanotan II response, DMSO zero; activation, % at 8.9 µM; actives 0.98% (n = 360,000);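 active means activation above a per-plate cutoff, the mean activation of sample wells on that plate plus 3 SD, cut at about 8% in these data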
cAMP nonselect: nonselective cAMP signaling inhibitors, parental cells, counter-screen for MC4R biased antagonist project, cell-based, TR-FRET, U2OS, forskolin, triplicate; shares compounds with MC4R antagonist; LANCE TR-FRET; inhibition, % at 6.5 µM; actives 26% (n = 1,600);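 active means mean inhibition over triplicates above the low-control well mean plus 3 SD, set per campaign, cut at about 13% in these data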;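 further: signal is single emission at 671 nm which falls as cellular cAMP rises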
MC4R antag conf: MC4R cAMP antagonists, retest, confirmation, cell-based, TR-FRET | shares compounds with MC4R antagonist | MC4R-expressing cells, MTII-stimulated cAMP | inhibition, % at 6.5 µM | actives 27% (n = 1,600) | AID 602195, 2012; in the data active means inhibition above about 29%
Large screens that a line does not name were inactive (follow-up assays come after a bar, where shown). In the library only some 2.5% were active in any assay of this set; here they are far more common.

O=C(Nc1ccccc1)Nc1ccccc1NS(=O)(=O)c1cccs1	MC4R antagonist 30.0 | cAMP nonselect inactive | MC4R antag conf inactive
COc1ccc(C(=O)N(CC(=O)Nc2sc(C)c(C)c2C(N)=O)C2CCCC2)cc1	none
O=C(COC(=O)c1ccccc1C(=O)c1ccc(Cl)c([N+](=O)[O-])c1)NC1CC1	MC4R antagonist 29 | cAMP nonselect 21 | MC4R antag conf inactive
COc1ccccc1C(=O)Nc1nnc([C@@H]2C[C@H](O)[C@@H](CO)O2)s1	none (no result: NALP1 yeast inh, Bfl-1 A1 inh, NALP3 yeast inh)
C/C(CC(=O)Nc1ccc2ccccc2c1)=N\NC(=O)c1ccc(O)c(O)c1	none
Cc1cccc(C(=O)NCC(=O)OCC(=O)c2ccc(Br)s2)c1	MC4R antagonist 44.3 (no result: NALP1 yeast inh) | cAMP nonselect 32.9 | MC4R antag conf 69.8
C[C@H]1CN([C@@H](C)CO)C(=O)c2cc(NC(=O)c3ccncc3)ccc2O[C@H]1CN(C)Cc1ccc(C(=O)O)cc1	none (no result: NALP1 yeast inh)
CCn1c(SCC(=O)N2CCCCC2)nnc1-c1ccc(S(=O)(=O)N2CCN(C)CC2)cc1	none
O=C(Cn1cc(C(F)(F)F)ccc1=O)NC(c1ccccc1)c1ccccc1	MC4R antagonist 36 | cAMP nonselect inactive | MC4R antag conf inactive
N/C(=N\OC(=O)c1cc([N+](=O)[O-])ccc1Cl)c1cccnc1	MC4R antagonist 62 (no result: NALP1 yeast inh) | cAMP nonselect 18 | MC4R antag conf 47
CCOc1cc(N2CCOCC2)c(OCC)cc1NC(=O)c1ccccc1N1CCCC1=O	none (no result: NALP1 yeast inh, Bfl-1 A1 inh, NALP3 yeast inh)
Cc1nc2ccc(C(=O)NCCCN3CCCC3=O)cn2c1N(C)C(=O)CCc1ccccc1	none (no result: NALP1 yeast inh, Bfl-1 A1 inh, NALP3 yeast inh)
COc1cc(C(=O)NCc2ncccc2C)ccc1OC1CCN(C(C)=O)CC1	none
CC(C)C[C@H](NC(=O)c1nc[nH]c1C(=O)N1CCN(C(=O)OC(C)(C)C)CC1)C(=O)OCc1ccccc1	MC4R antagonist 34, Bfl-1 A1 inh inconclusive | cAMP nonselect 16 | MC4R antag conf inactive
NC(=S)Nc1cc(Cl)cc(Cl)c1	none
Cc1nn(-c2ccccc2)c(C)c1C(=O)OCC(=O)Nc1ccccc1Cl	none (no result: NALP1 yeast inh, Bfl-1 A1 inh, NALP3 yeast inh)
NC(=O)c1cccc2ccccc12	MC4R antagonist 31.8 | cAMP nonselect inactive | MC4R antag conf inactive
NS(=O)(=O)c1ccc(CNC(=O)c2cc(-c3ccccn3)nc3ccc(Cl)cc23)cc1	MC4R antagonist 29.6 | cAMP nonselect inactive | MC4R antag conf inactive
CC1=NN(c2ccccc2)C(=O)/C1=C\c1cn(CCC#N)nc1-c1ccc(Cl)cc1	none
CC(=O)Nc1cccc(-c2ccnc3c2CC(C)(C(=O)Nc2ccc(Cl)cc2)O3)c1 (stereo not drawn)	none (no result: NALP1 yeast inh, Bfl-1 A1 inh, NALP3 yeast inh)
CCC[C@@H](CN1CCC[C@H]1CN1C(N)=NC[C@H]1CC(C)C)N1C[C@@H](Cc2ccccc2)N(CCc2ccc(Cl)c(Cl)c2)C1=N	MC4R antagonist 29.3 (no result: NALP1 yeast inh) | cAMP nonselect inactive | MC4R antag conf 38.5
CCOC(=O)CSc1nnc(NCC(=O)OC(C)C)c(=O)[nH]1	MC4R antagonist 34.6 | cAMP nonselect 17.6 | MC4R antag conf inactive
CCOc1nc(-c2ccccc2)c2cc(Br)ccc2n1	none
CN=C1S/C(=C\c2ccc(O)c(OC)c2)C(=O)N1C	none (no result: NALP1 yeast inh)
Cc1ccc(-c2nnc(SCC(=O)Nc3sc(C)c(C)c3C#N)n2C)cc1	none
CC(C)CN(C(=O)COC(=O)c1nc(Cl)ccc1Cl)C1CCS(=O)(=O)C1 (stereo not drawn)	MC4R antagonist 35.6 | cAMP nonselect inactive | MC4R antag conf inactive
COc1ccc2c(c1)c(CC(=O)Nc1ccc(C(C)=O)cc1)c(C)n2C(=O)c1ccc(Cl)cc1	MC4R antagonist 29.2 (no result: NALP1 yeast inh) | cAMP nonselect inactive | MC4R antag conf inactive
CC(C)[C@H](CN1CCC[C@H]1CN1C(N)=NC[C@@H]1Cc1ccccc1)N1C[C@@H](Cc2ccccc2)N(CCc2ccc(Cl)c(Cl)c2)C1=N	MC4R antagonist 31.1 (no result: NALP1 yeast inh) | cAMP nonselect inactive | MC4R antag conf 43.1
N/C(=N\OC(=O)c1ccc(Cl)c([N+](=O)[O-])c1)c1ccccc1	MC4R antagonist 44 | cAMP nonselect 22 | MC4R antag conf 36
CCc1ccc2c(CC(=O)Nc3cccc(S(=O)(=O)N4CCOCC4)c3)coc2c1	none (no result: NALP1 yeast inh)
O=C(CSc1c[nH]c2ccccc12)N1CCCc2ccccc21	none
Cc1ccc(S(=O)(=O)N(C)CC(=O)OCC(=O)N2CCN(c3ccccc3)CC2)cc1	MC4R antagonist 33.2 | cAMP nonselect 19.9 | MC4R antag conf inactive
COc1ccc(Br)cc1/C=C/C(=O)NC(=S)Nc1ccc(Cl)c(C(=O)O)c1	MC4R antagonist 29.6 | cAMP nonselect inactive | MC4R antag conf inactive
O=C(Cn1cc2c(n1)CCCC2)NCCCN1CCN(Cc2ccccc2)CC1	none
Cc1ccccc1CNC(=O)CN1C(=O)c2ccccc2S1(=O)=O	MC4R antagonist 29.2 | cAMP nonselect inactive | MC4R antag conf inactive
N#C/C(=C/c1ccc(N2CCCCC2)o1)C(=O)Nc1ccc2ccccc2c1	MC4R antagonist 29.3 (no result: Bfl-1 A1 inh, NALP3 yeast inh) | cAMP nonselect inactive | MC4R antag conf inactive
COc1ccc(NC(=O)Nc2cccc3c2O[C@H](CN(C)C(=O)Nc2ccc(C(F)(F)F)cc2)[C@@H](C)CN([C@H](C)CO)C3=O)cc1	MC4R antagonist 34.8 (no result: NALP1 yeast inh) | cAMP nonselect inactive | MC4R antag conf inactive
CCO[C@H]1OC(C(=O)O)=C[C@@H](c2coc3ccccc3c2=O)[C@@H]1CCCO	none (no result: NALP1 yeast inh)
N/C(=N\OC(=O)c1ccc(Cl)c([N+](=O)[O-])c1)c1ccccn1	MC4R antagonist 48 | cAMP nonselect 28 | MC4R antag conf 40

Source: PubChem
